A short description of experiment [1]: Antagonistic activity against HOXA1-PBX1/DNA complex formation by electrophoretic mobility shift assay. It counts as functional. The gist of the method:
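Recombinant mouse HOXA1 192–288 and mouse/human PBX1 233–319 (2.5 ng each) preincubated 15 min at 4 °C in HEPES pH 7.9 binding buffer with 135 mM NaCl, poly dIdC and inhibitor in DMSO, then 30 min at ~22 °C with 32P-labeled Klenow-extended annealed oligonucleotide probe. Run on 4% polyacrylamide gel in TBE, autoradiographed; IC50 from averaged densitometry of multiple gels; screened initially at 300 μM.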
(In general: Mobility shift assays separate free from complexed probe on a gel.)

The target of experiment [2] is POU domain, class 3, transcription factor 3 (Mus musculus) (UniProt P31361). The experiment can be described thus: Antagonistic activity against BRN1/DNA interaction by electrophoretic mobility shift assay.
The target in experiment [3] is POU domain, class 3, transcription factor 2 (Mus musculus) (UniProt P31360). The experiment can be described thus: Antagonistic activity against BRN2/DNA interaction by electrophoretic mobility shift assay.

The term IC50 denotes the concentration at which inhibition is half-maximal.

POU domain, class 3, transcription factor 2 (Mus musculus), sequence (P31360 whole entry, looked up, the tested form may be a part): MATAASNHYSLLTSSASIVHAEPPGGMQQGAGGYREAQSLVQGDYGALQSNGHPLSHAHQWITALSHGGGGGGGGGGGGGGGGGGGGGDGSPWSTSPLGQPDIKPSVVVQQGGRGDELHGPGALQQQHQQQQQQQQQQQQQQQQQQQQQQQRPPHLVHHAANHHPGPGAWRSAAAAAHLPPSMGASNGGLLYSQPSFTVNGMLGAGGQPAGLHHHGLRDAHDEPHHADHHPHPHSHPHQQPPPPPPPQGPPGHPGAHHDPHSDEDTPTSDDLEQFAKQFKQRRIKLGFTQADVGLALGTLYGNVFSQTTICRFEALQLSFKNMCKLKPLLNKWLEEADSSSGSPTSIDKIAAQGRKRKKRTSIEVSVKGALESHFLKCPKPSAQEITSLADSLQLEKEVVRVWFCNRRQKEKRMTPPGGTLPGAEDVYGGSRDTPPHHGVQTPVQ
POU domain, class 3, transcription factor 3 (Mus musculus), sequence (P31361 whole entry, looked up, the tested form may be a part): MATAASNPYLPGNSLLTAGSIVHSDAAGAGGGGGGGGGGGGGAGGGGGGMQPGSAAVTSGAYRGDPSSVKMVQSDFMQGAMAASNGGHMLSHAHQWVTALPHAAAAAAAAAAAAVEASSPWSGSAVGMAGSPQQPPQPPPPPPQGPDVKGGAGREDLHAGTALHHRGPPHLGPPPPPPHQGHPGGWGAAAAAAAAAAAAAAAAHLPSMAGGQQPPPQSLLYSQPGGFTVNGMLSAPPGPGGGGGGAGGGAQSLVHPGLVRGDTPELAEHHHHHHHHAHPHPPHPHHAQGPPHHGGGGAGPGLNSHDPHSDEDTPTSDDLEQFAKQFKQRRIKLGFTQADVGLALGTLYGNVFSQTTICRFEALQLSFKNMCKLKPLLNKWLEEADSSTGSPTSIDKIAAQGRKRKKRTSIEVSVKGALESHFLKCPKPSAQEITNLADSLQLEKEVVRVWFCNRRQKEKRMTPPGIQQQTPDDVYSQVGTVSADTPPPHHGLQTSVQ

`COc1ccc(NC(=O)COc2ccc(C(=O)Nc3cccc(F)c3)c3ccccc23)cc1OC`: the IC50 in experiment [1] was determined as 464 µM.
`Cc1ccc(NC(=O)COc2ccc(C(=O)Nc3cccc(F)c3)c3ccccc23)c(C)c1`: the IC50 in experiment [1] was above 300 µM.
In the case of `CN(C)C(=O)COc1ccc(C(=O)Nc2cccc(F)c2)c2ccccc12`, in experiment [1], the IC50 is above 300 µM.
Still for that read-out and setting: as for `CC(C)(C)NC(=O)COc1ccc(C(=O)Nc2cccc(F)c2)c2ccccc12`, the figure is above 300 µM; as for `CCCNC(=O)COc1ccc(C(=O)Nc2cccc(F)c2)c2ccccc12`, 278 µM; as for `COc1ccccc1NC(=O)COc1ccc(C(=O)Nc2cccc(F)c2)c2ccccc12`, 718 µM.
As for `COc1cc(NC(=O)COc2ccc(C(=O)Nc3cccc(F)c3)c3ccccc23)cc(OC)c1`, the IC50 in experiment [1] was above 300 µM.
In the case of `O=C(COc1ccc(C(=O)Nc2cccc(F)c2)c2ccccc12)Nc1cccc(F)c1`, the IC50 in experiment [1] is above 300 µM.
As for `COc1ccc(OC)c(NC(=O)COc2ccc(C(=O)Nc3cccc(F)c3)c3ccccc23)c1`, in experiment [1], the IC50 was above 300 µM.
Regarding `O=C(COc1ccc(C(=O)Nc2cccc(F)c2)c2ccccc12)NC1CC1`, the IC50 in experiment [1] was 173 µM; in experiment [2] it was 810 µM; in experiment [3], above 10000 µM.
Consider `CNC(=O)COc1ccc(C(=O)Nc2cccc(F)c2)c2ccccc12`, for which the IC50 in experiment [1] is above 300 µM.
`O=C(COc1ccc(C(=O)Nc2cccc(F)c2)c2ccccc12)Nc1cccc(O)c1`: the IC50 was 86 µM in experiment [1], 142 µM in experiment [2] and 148 µM in experiment [3].
Turning to `O=C(COc1ccc(C(=O)Nc2cccc(F)c2)c2ccccc12)Nc1ccccc1`, the IC50 in experiment [1] turned out to be 254 µM.
Same read-out and setting: the result for `O=C(COc1ccc(C(=O)Nc2cccc(F)c2)c2ccccc12)Nc1ccccc1F` reads 433 µM; that for `O=C(O)CNC(=O)COc1ccc(C(=O)Nc2cccc(F)c2)c2ccccc12`, above 300 µM.
Consider `C#CCNC(=O)COc1ccc(C(=O)Nc2cccc(F)c2)c2ccccc12`, for which the IC50 in experiment [1] came out at 331 µM.
As to `NC(=O)COc1ccc(C(=O)Nc2cccc(F)c2)c2ccccc12`, in experiment [1], the IC50 came to 272 µM.
Same read-out and setting: the result for `O=C(Nc1cccc(F)c1)c1ccc(OCC(=O)N2CCOCC2)c2ccccc12` reads above 300 µM.
For the compound `O=C(COc1ccc(C(=O)Nc2cccc(F)c2)c2ccccc12)NCCO`, the IC50 in experiment [1] was above 300 µM.
For the compound `CN(C)CCNC(=O)COc1ccc(C(=O)Nc2cccc(F)c2)c2ccccc12`, the IC50 in experiment [1] is above 300 µM.
Same read-out and setting: as for `COc1cccc(NC(=O)COc2ccc(C(=O)Nc3cccc(F)c3)c3ccccc23)c1`, the figure is 580 µM; as for `CCNC(=O)COc1ccc(C(=O)Nc2cccc(F)c2)c2ccccc12`, 200 µM.
Regarding `COc1cc(CNC(=O)COc2ccc(C(=O)Nc3cccc(F)c3)c3ccccc23)cc(OC)c1`, the IC50 in experiment [1] was above 300 µM.
On to `O=C(COc1ccc(C(=O)Nc2cccc(F)c2)c2ccccc12)NCCOCc1ccccc1`, for which, in experiment [1], the IC50 is above 300 µM.
Consider `O=C(COc1ccc(C(=O)Nc2cccc(F)c2)c2ccccc12)NCC(F)(F)F`, for which the 50% inhibitory concentration (IC50) in experiment [1] is 111 µM; in experiment [2], 162 µM; in experiment [3], 204 µM.
`O=C(COc1ccc(C(=O)Nc2cccc(F)c2)c2ccccc12)Nc1ccc(F)cc1`: in experiment [1], the concentration for half-maximal inhibition (IC50) amounted to 293 µM.
With `COc1ccc(NC(=O)COc2ccc(C(=O)Nc3cccc(F)c3)c3ccccc23)cc1`, the IC50 in experiment [1] was found to be 161 µM.
The same measure, in the same setting: the result for `CC(C)NC(=O)COc1ccc(C(=O)Nc2cccc(F)c2)c2ccccc12` reads 272 µM.
With `O=C(COc1ccc(C(=O)Nc2cccc(F)c2)c2ccccc12)Nc1ccc(O)cc1`, the results for the IC50 in experiment [1], in experiment [2] and in experiment [3] were 65 µM, 124 µM and 138 µM, respectively.
For the compound `CCOC(=O)CNC(=O)COc1ccc(C(=O)Nc2cccc(F)c2)c2ccccc12`, in experiment [1], the IC50 was above 300 µM.
As for `CC(C)CNC(=O)COc1ccc(C(=O)Nc2cccc(F)c2)c2ccccc12`, in experiment [1], the IC50 came to 298 µM.
Same read-out and setting: the result for `NNC(=O)COc1ccc(C(=O)Nc2cccc(F)c2)c2ccccc12` reads above 300 µM.

The values are drawn from ChEMBL document CHEMBL1149333, “Privileged scaffolds for blocking protein-protein interactions: 1,4-disubstituted naphthalene antagonists of transcription factor complex HOX-PBX/DNA” (Bioorg Med Chem Lett, 2004).
